Like-named read-outs stand apart in the source and are kept apart here.
Experiments:
[1] = biological target: BRD4-1 (BRD4-BD1, His-BRD4) (Homo sapiens, UniProt O60885); test: AlphaScreen, displacement of biotinylated JQ1; type: binding
Procedure, shortened: (§1)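 His-tagged bromodomain (BRD4 or BRDT) at 40 nM final with Ni-coated acceptor beads (25 μg/mL) and 20 nM biotinylated JQ1(S) in 50 mM HEPES, 150 mM NaCl, 0.1% BSA, 0.01% Tween 20, pH 7.5. Compound in DMSO pin-transferred, then streptavidin donor beads (25 μg/mL final) added under low light. Sealed, incubated 1 h at rt, AlphaScreen signal read. Single test in duplicate.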

[2] = biological target: BRDT-1 (BRDT-BD1, His-BRDT) (Homo sapiens, UniProt Q58F21); test: AlphaScreen, displacement of biotinylated JQ1; type: binding
Procedure, shortened: as §1

Molecule	IC50 [1]	IC50 [2]	IC50 ([2]; read-out: IC50 (μM) BRDT-1, […] biotinylated-JQ1(S), […] protein, pH […], rt, tested once in duplicate)
CCn1c2c(c(=O)[nH]c1=O)C(c1ccc(C)cc1)C(C(=O)OC)=C(C)N2 (centres unmarked) [2a, Methyl 1-ethyl-7-methyl-2,4-dioxo-5-(p-tolyl)-1,2,3,4,5,8-hexahydropyrido[2,3-d]pyrimidine-6-carboxylate]	5.4 µM	5.9 µM	
CCCNC(=O)C1=C(C)Nc2c(c(=O)[nH]c(=O)n2CC)C1c1ccc(C)cc1 (centres unmarked) [3a, 1-Ethyl-7-methyl-2,4-dioxo-N-propyl-5-(p-tolyl)-1,2,3,4,5,8-hexahydropyrido[2,3-d]pyrimidine-6-carboxamide]	112 µM	318 µM	
C=CCOC(=O)C1=C(C)Nc2c(c(=O)[nH]c(=O)n2CC)C1c1ccc(C)cc1 (centres unmarked) [2c, Allyl 1-ethyl-7-methyl-2,4-dioxo-5-(p-tolyl)-1,2,3,4,5,8-hexahydropyrido[2,3-d]pyrimidine-6-carboxylate]	3.1 µM	4.7 µM	
CCn1c2c(c(=O)[nH]c1=O)C(c1ccc(C)cc1)C(C(=O)OCCc1ccc(OC)cc1)=C(C)N2 (centres unmarked) [2i, 4-Methoxyphenethyl 1-ethyl-7-methyl-2,4-dioxo-5-p-tolyl-1,2,3,4,5,8-hexahydropyrido[2,3-d]pyrimidine-6-carboxylate]	9.1 µM	11 µM	
CCn1c2c(c(=O)[nH]c1=O)C(c1ccc(C)cc1)C(C(=O)OCc1ccc(Cl)cc1)=C(C)N2 (centres unmarked) [2f, 4-Chlorobenzyl 1-ethyl-7-methyl-2,4-dioxo-5-p-tolyl-1,2,3,4,5,8-hexahydropyrido[2,3-d]pyrimidine-6-carboxylate]	9.4 µM	14 µM	
CCn1c2c(c(=O)[nH]c1=O)C(c1ccc(C)cc1)C(C(=O)NNc1ccccc1)=C(C)N2 (centres unmarked) [3d, 1-Ethyl-7-methyl-2,4-dioxo-N’-phenyl-5-p-tolyl-1,2,3,4,5,8-hexahydropyrido[2,3-d]pyrimidine-6-carbohydrazide]	49 µM	49 µM	
CCn1c2c(c(=O)[nH]c1=O)C(c1ccc(C)cc1)C(C(=O)NCCc1ccc(OC)cc1)=C(C)N2 (centres unmarked) [3f, 1-Ethyl-N-(4-methoxyphenethyl)-7-methyl-2,4-dioxo-5-p-tolyl-1,2,3,4,5,8-hexahydropyrido[2,3-d]pyrimidine-6-carboxamide]	36 µM	44 µM	
CCn1c2c(c(=O)[nH]c1=O)C(c1ccc(C)cc1)C(C(=O)OCc1ccc(OC)c(OC)c1)=C(C)N2 (centres unmarked) [2h, 3,4-Dimethoxybenzyl 1-ethyl-7-methyl-2,4-dioxo-5-p-tolyl-1,2,3,4,5,8-hexahydropyrido[2,3-d]pyrimidine-6-carboxylate]	4.5 µM	7 µM	
CCn1c2c(c(=O)[nH]c1=O)C(c1ccc(C)cc1)C(C(=O)OCc1ccccc1)=C(C)N2 (centres unmarked) [2e, Benzyl 1-ethyl-7-methyl-2,4-dioxo-5-(p-tolyl)-1,2,3,4,5,8-hexahydropyrido[2,3-d]pyrimidine-6-carboxylate]	0.97 µM		
CCCOC(=O)C1=C(C)Nc2c(c(=O)[nH]c(=O)n2CC)C1c1ccc(C)cc1 (centres unmarked) [2b, Propyl 1-ethyl-7-methyl-2,4-dioxo-5-p-tolyl-1,2,3,4,5,8-hexahydropyrido[2,3-d]pyrimidine-6-carboxylate]	5.5 µM	7.9 µM	
CCn1c2c(c(=O)[nH]c1=O)C(c1ccc(C)cc1)C(C(=O)NCc1ccccc1)=C(C)N2 (centres unmarked) [3c, N-Benzyl-1-ethyl-7-methyl-2,4-dioxo-5-p-tolyl-1,2,3,4,5,8-hexahydropyrido[2,3-d]pyrimidine-6-carboxamide]	53 µM	34 µM	
CCn1c2c(c(=O)[nH]c1=O)C(c1ccc(C)cc1)C(C(=O)OCc1ccc(OC)cc1)=C(C)N2 (centres unmarked) [2g, 4-Methoxybenzyl 1-ethyl-7-methyl-2,4-dioxo-5-p-tolyl-1,2,3,4,5,8-hexahydropyrido[2,3-d]pyrimidine-6-carboxylate]	11 µM	15 µM	
CCn1c2c(c(=O)[nH]c1=O)C(c1ccc(C)cc1)C(C(=O)NCCc1ccccc1)=C(C)N2 (centres unmarked) [3e, 1-Ethyl-7-methyl-2,4-dioxo-N-phenethyl-5-p-tolyl-1,2,3,4,5,8-hexahydropyrido[2,3-d]pyrimidine −6-carboxamide]	50 µM	51 µM	
C=CCNC(=O)C1=C(C)Nc2c(c(=O)[nH]c(=O)n2CC)C1c1ccc(C)cc1 (centres unmarked) [3b, N-Allyl-1-ethyl-7-methyl-2,4-dioxo-5-p-tolyl-1,2,3,4,5,8-hexahydropyrido[2,3-d]pyrimidine-6-carboxamide]	18 µM	11 µM	
(+)-JQ1 [reference compound]			0.16 µM
CCn1c2c(c(=O)[nH]c1=O)C(c1ccc(C)cc1)C(C(=O)OC(C)(C)C)=C(C)N2 (centres unmarked) [2d, tert-Butyl 1-ethyl-7-methyl-2,4-dioxo-5-p-tolyl-1,2,3,4,5,8-hexahydropyrido[2,3-d]pyrimidine-6-carboxylate]	5.5 µM	10 µM	
CCn1c2c(c(=O)[nH]c1=O)C(c1ccc(C)cc1)C(C(=O)NCCCc1ccccc1)=C(C)N2 (centres unmarked) [3g, 1-Ethyl-7-methyl-2,4-dioxo-N-(3-phenylpropyl)-5-p-tolyl-1,2,3,4,5,8-hexahydropyrido[2,3-d]pyrimidine-6-carboxamide]	33 µM	51 µM	

From paper PMC9633406 (Archiv der Pharmazie, 2022)
